Calls of active or inactive are those of the source. The rule behind the calls is not given here.
Tests used:
[1] = target: Pyruvate dehydrogenase kinase (Rattus norvegicus, UniProt Q63065+A6IPZ9+Q64536+O54937); experiment: Inhibitory activity tested against Pyruvate Dehydrogenase Kinase (PDHK) receptor from rats.; format: protein assay
How it was run: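 Commercial PDH complex used as the kinase-containing preparation. PDHK inhibition read spectrophotometrically as NADH production at 340 nm, measured with and without ATP. IC50 ± standard error, from purified substances.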

Rattus norvegicus [2] = experiment: In vivo %control of lactate in normal Sprague-Dawley rats after 2 hr at a dose of 100 umol/Kg; Not active; format: functional, organism-based
How it was run: (§1)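 Male Sprague-Dawley rats, about 200 g, randomly assigned to groups (n = 6/group) and fasted 24 h. Single oral dose of compound in 0.5% carboxymethylcellulose/0.2% Tween-80 (1 mL/100 g), or vehicle alone. Blood taken 2 h post-dose into heparin/fluoride tubes; lactate measured on a biochemistry analyzer. Expressed as percent of vehicle control; groups compared by two-tailed unpaired t-test.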

Rattus norvegicus [3] = experiment: In vivo %control of lactate in normal Sprague-Dawley rats after 2 hr at a dose of 1 umol/Kg; format: functional
How it was run: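 Male Sprague-Dawley rats, about 200 g, randomly assigned to groups (n = 6/group), fasted 24 h, then given compound orally in 0.5% carboxymethylcellulose with 0.2% Tween-80 (1 mL/100 g body weight) or vehicle alone. Blood drawn 2 h post-dose into heparin/fluoride tubes. Lactate measured on a dual-channel biochemistry analyzer and expressed as percent of vehicle control. Unpaired two-tailed t-test.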

Rattus norvegicus [4] = experiment: In vivo %control of lactate in normal Sprague-Dawley rats after 2 hr at a dose of 30 umol/Kg; not active; format: functional, organism-based; how it was run: as §1
Homo sapiens = species on record: Homo sapiens; experiment: Effective concentration required to increase the oxidation of lactate in cellular assay using Human Skin Fibroblasts; format: functional
How it was run: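 Human fibroblasts harvested with trypsin 2-4 days post-confluence and assayed in suspension ((3.5-5) × 10^5 cells per tube) with test compound or solvent control. Equilibrated at 37 °C, then started with DMEM-S containing 25 µM lactate and 0.2 µCi/mL d,l-[1-14C]lactate. Gassed with 95% O2/5% CO2 and shaken 25 min at 37 °C. Stopped with TCA; released 14CO2 trapped and counted by scintillation. EC50 ± standard error.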

Rattus norvegicus [5] = experiment: In vivo %control of lactate in normal Sprague-Dawley rats after 2 hr at a dose of 10 umol/Kg; format: functional; how it was run: as §1
Rattus norvegicus [6] = experiment: In vivo %control of lactate in normal Sprague-Dawley rats after 2 hr at a dose of 100 umol/Kg; format: functional; how it was run: as §1
Rattus norvegicus [7] = experiment: In vivo %control of lactate in normal Sprague-Dawley rats after 2 hr at a dose of 30 umol/Kg; format: functional; how it was run: as §1
Rattus norvegicus [8] = experiment: In vivo %control of lactate in normal Sprague-Dawley rats after 2 hr at a dose of 3 umol/Kg; format: functional; how it was run: as §1

SMILES	IC50 [1] [µM]	NA (Rattus norvegicus [2])	Control (Rattus norvegicus [3]) [%]	NA (Rattus norvegicus [4])	EC50 (Homo sapiens) [µM]	Control (Rattus norvegicus [5]) [%]	Control (Rattus norvegicus [6]) [%]	Control (Rattus norvegicus [7]) [%]	Control (Rattus norvegicus [8]) [%]
C[C@@H]1CN(C(=O)[C@@](C)(O)C(F)(F)F)CCN1C(=O)c1cccc2ccccc12	0.07	inactive							
O=C([O-])C(Cl)Cl.[Na+] [SODIUM DICHLOROACETATE]	> 1000		70						
C[C@@H]1CN(C(=O)[C@@](C)(O)C(F)(F)F)[C@@H](C)CN1Cc1ccccc1	0.082			inactive					

Now from value to compound, other results behind:

IC50 [1] [µM]	SMILES	NA (Rattus norvegicus [2])	Control (Rattus norvegicus [3]) [%]	NA (Rattus norvegicus [4])	EC50 (Homo sapiens) [µM]	Control (Rattus norvegicus [5]) [%]	Control (Rattus norvegicus [6]) [%]	Control (Rattus norvegicus [7]) [%]	Control (Rattus norvegicus [8]) [%]
0.079	C[C@@H]1CN(C(=O)[C@@](C)(O)C(F)(F)F)CCN1C(=O)c1ccc(C#N)cc1				0.25	90	67	60	
0.016	C[C@@H]1CN(C(=O)[C@@](C)(O)C(F)(F)F)[C@@H](C)CN1C(=O)c1ccc(C#N)cc1		87		0.057	74			90

Source: ChEMBL document CHEMBL1133665, “Secondary amides of (R)-3,3,3-trifluoro-2-hydroxy-2-methylpropionic acid as inhibitors of pyruvate dehydrogenase kinase” (J Med Chem, 2000)
